Measured values of several laboratories.
Compare with care: the assays were run in different laboratories.
PPO3: PPO3 (Agaricus bisporus, UniProt C7FF04)
HTR2A: 5-hydroxytryptamine receptor 2A (HTR2A, Homo sapiens, UniProt P28223)

CC(C)CC(=O)OC[C@H]1O[C@@](C#N)(c2ccc3c(N)ncnn23)[C@H](O)[C@@H]1O  inhibition (Adenosine receptor A2a (ADORA2A, Homo sapiens, UniProt P29274); cell-free assay; 20 µM): 13%
CN1CCC[C@H]1c1cccnc1  inhibition (Neuronal acetylcholine receptor; alpha4/beta2 (Rattus norvegicus, UniProt P09483+P12390); ligand displacement, radioligand; 50 µM): 97.6%
COc1cc(/C=C/C(=O)O)ccc1OCc1cn(CC(=O)Nc2cccc(Cl)c2)nn1  inhibition (PPO3; enzyme activity, inhibitor; 40 µM): 11.4%
COc1cc2c3c(c1OC)-c1c(cccc1OC)CC3N(C)CC2 (racemic)  inhibition (HTR2A; ligand displacement, radioligand; 10 µM): 42%
COc1cc(/C=C/C(=O)O)ccc1OCc1cn(CC(=O)Nc2ccc([N+](=O)[O-])cc2C)nn1  inhibition (PPO3; enzyme activity, inhibitor; 40 µM): 44.9%
COc1cc2c(cc1OC)-c1c(OC)c(OC)cc3c1[C@H](C2)N(C)CC3 (racemic)  inhibition (HTR2A; ligand displacement, radioligand; 10 µM): 34%
COc1cc(/C=C/C(=O)O)ccc1OCc1cn(CC(=O)Nc2ccccc2)nn1  inhibition (PPO3; enzyme activity, inhibitor; 40 µM): 10.4%
COc1cc2c3c(c1OC)-c1c(OC)ccc(O)c1CC3N(C)CC2 (stereo not drawn)  inhibition (HTR2A; ligand displacement, radioligand; 10 µM): 36%
c1cncc([C@@H]2CCCN2)c1  inhibition (HTR2A; ligand displacement; 50 µM): -7.27%
